TDP2 inh: TDP2 (human) inhibition, absorbance primary screen; recombinant TDP2, T5PNP hydrolysis, p-nitrophenol absorbance 415 nm; hit rate 0.34% among 370,000; AID 720702; inhibition, % at 12.8 µM; O95551;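 active = inhibition above the mean of all tested compounds plus 3 SD, set per campaign, cut at about 25% in these data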;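 also: 0% = DMSO with enzyme and 100% = buffer with substrate but no TDP2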
Target sequence (O95551 whole entry, looked up): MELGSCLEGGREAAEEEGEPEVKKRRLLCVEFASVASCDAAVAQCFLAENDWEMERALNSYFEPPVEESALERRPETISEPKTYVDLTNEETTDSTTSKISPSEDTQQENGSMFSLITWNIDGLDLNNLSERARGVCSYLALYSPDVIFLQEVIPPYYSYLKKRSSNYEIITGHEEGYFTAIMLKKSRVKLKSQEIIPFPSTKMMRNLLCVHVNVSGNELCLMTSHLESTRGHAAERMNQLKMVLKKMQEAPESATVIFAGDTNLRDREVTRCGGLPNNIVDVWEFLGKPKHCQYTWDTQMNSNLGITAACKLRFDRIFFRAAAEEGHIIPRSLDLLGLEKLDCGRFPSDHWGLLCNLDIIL
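Material: recombinant human TDP2; quantity: TDP2 enzyme at 120 nM final; medium: Tris-HCl pH 7.5 with MgCl2; compound: single concentration, 12.8 µM nominal, with 1% DMSO; incubation: 2 h enzyme incubation at 37 °C; signal: epi absorbance; measure: percent inhibition; benchmarks: high control without enzyme, low control DMSO plus TDP2; repeats: singlicate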
LEDGF integ inh: blocks HIV-1 LEDGF/p75-dependent DNA integration. hit rate 0.64% among 370,000. inhibition, % at 3.7 µM. TR-FRET IN-LEDGF/p75 DNA integration, Eu/Cy5;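 active = inhibition above the screen-wide mean plus 3 SD, cut at about 13% in these data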;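 also: signal is the Cy5 over europium emission ratio at 671 and 618 nm; 0% = plate median of compound wells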
UHRF1 MBD2 ctr: human UHRF1 methylated DNA binding inhibitors; Q96T88; UHRF1 binding to methylated oligo, TR-FRET; inhibition, % at 4.4 µM; hit rate 0.75% among 370,000;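 also: UHRF1 SRA domain binding a hemimethylated CpG hairpin DNA probe; 0% = median of test compound wells and 100% = reference inhibitor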
MBD2 inh: MBD2-methylated oligo binding inhibition | Q9UBB5 | TR-FRET, MBD2 binding to methylated oligonucleotide | inhibition, % at 4.4 µM | hit rate 0.31% among 370,000; in the data active = inhibition above about 13%
UHRF1 DNA bind: UHRF1 methyl-oligo binding inhibition as MBD2 counter-screen; shares compounds with MBD2 inh; UHRF1 binding to methylated oligonucleotide, TR-FRET; inhibition, % at 4.4 µM; hit rate 25% among 1,000;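 also: UHRF1 SRA domain binding a labeled hemimethylated CpG hairpin DNA; 0% = vehicle only and 100% = reference inhibitor with vehicle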
MBD2 DBD conf: MBD2-DBD methyl-DNA binding inhibition, TR-FRET confirmation; TR-FRET MBD2-DBD binding to methylated oligonucleotide; shares compounds with MBD2 inh; AID 720531; inhibition, % at 4.4 µM; hit rate 26% among 1,000; in the data active = inhibition above about 14%
IN multimer act: counter-screen for LEDGF/p75 integration inhibitors: HIV-1 integrase multimerization activators; shares compounds with LEDGF integ inh; TR-FRET HIV-1 integrase multimerization, biochemical; activation, % at 7.7 µM; hit rate 17% among 2,000; AID 1053131; in the data active = activation above about 8.9%
TRFRET interf: counter-screen for LEDGF/p75 integration inhibitors: TR-FRET optical interference; 2,000 tested, under 10 active; inhibition, % at 7.7 µM; shares compounds with LEDGF integ inh; TR-FRET optical interference counterscreen, HIV-1 IN multimerization;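 active = inhibition above the mean over all tested compounds plus 3 SD, which no compound reached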;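 also: 0% = integrase with antibodies and DMSO and 100% = antibodies without integrase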
LEDGF integ conf: LEDGF/p75-dependent HIV-1 integration inhibition, confirmation; AID 1053136; TR-FRET LEDGF/p75-dependent HIV-1 integration, biochemical; hit rate 36% among 2,000; shares compounds with LEDGF integ inh; inhibition, % at 3.7 µM; in the data active = inhibition above about 14%
Starred values were filed as active, the others as inactive; i = inactive; nt = no result shown. Sampled rows, rich in hits. Any-hit rate of the full collection: about 1.6%. Rule as the data show it, unless noted: active = inhibition above about 21%; inactive = the rest.

SMILES	TDP2 inh	LEDGF integ inh	UHRF1 MBD2 ctr	MBD2 inh	UHRF1 DNA bind	MBD2 DBD conf	IN multimer act	TRFRET interf	LEDGF integ conf
COc1cc(/C=C2\CCc3c2nc2ccccc2c3C(=O)O)cc(OC)c1OC	3	26*	48*	26*	34*	14*	7	-37	34*
CC1CCN(C(=O)c2ccc(S(=O)(=O)N3CCCCCC3)cc2)CC1	11	2	-2	-4	nt	nt	nt	nt	nt
O=C1c2cc(CO)cc(O)c2C(=O)c2c(O[C@@H]3OC(CO)[C@@H](O)[C@@H](O)[C@@H]3O)cccc21 (some centres not stated)	-13	3	-4	-7	nt	nt	nt	nt	nt
O=C(O)c1ccc(-n2cccc2/C=C2/NC(=O)N(c3cccc(Cl)c3)C2=O)cc1	-6	33*	81*	39*	78*	49*	13*	-63	31*
C=C1c2cccc(O)c2C(O)=C2C(=O)[C@]3(O)C(O)=C(C(N)=O)C(=O)[C@@H](N(C)C)[C@@H]3[C@@H](O)[C@H]12	22	85*	98*	91*	21*	9	50*	-180	63*
CC1(C(=O)NS(=O)(=O)C2CC2)CCCN(C(=O)COc2ccc(Cl)cc2Cl)C1 (configuration not stated)	6	0	-2	3	nt	nt	nt	nt	nt
CCc1ccccc1NC(=O)CCS(=O)(=O)c1ccc(OC)cc1	2	16*	75*	40*	13	4	3	-11	-1
O=C1/C(=C/C=C/c2ccco2)SC(=S)N1NS(=O)(=O)c1ccccc1	22	71*	97*	69*	88*	51*	20*	-73	76*
COC/C=C/C1=CC2=CC(=O)C(C)(OC(=O)c3cnc4ccccc4n3)C(=O)C2=CN1C1CC1 (configuration not stated)	14	6	-2	1	nt	nt	nt	nt	nt
O=C(Cc1ccccc1)Nc1ccccc1Sc1ccccc1	2	-3	-1	1	nt	nt	nt	nt	nt
COCCCNC(=O)C[C@H]1C[C@@]2(C(=O)OC)C(=C[C@H](COCc3ccccc3)O[C@@H]2C)N(Cc2ccccc2)C1=O	-5	8	-2	-7	nt	nt	nt	nt	nt
Cc1cc(C)n2c(Nc3ccc4c(c3)OCCO4)c(-c3ccc(C)o3)nc2n1	-2	24*	26*	16*	2	2	2	-8	4
O=C(COC(=O)c1cncc(Br)c1)NCc1ccco1	-8	16*	44*	14*	26*	14*	7	-36	29*
O=C(NCCc1c[nH]c2ccccc12)c1ccc2c(c1)ncn2C1CCCCC1	-1	0	1	5	nt	nt	nt	nt	nt
COc1ccc(Cl)cc1Nc1nc(NCCO)nc(N2CCCC2)n1	4	24*	72*	17*	1	10	2	-7	-1
CC(C)C[C@@H]1COc2cc(N3CCCC3)ccc2S(=O)(=O)N1C	3	1	0	-5	nt	nt	nt	nt	nt
COc1ccccc1-n1c(SCC(=O)N2CCCCC2)nc(O)c(Cc2ccccc2)c1=O	1	-5	1	3	nt	nt	nt	nt	nt
CCOC(=O)C1Nc2ccc(C(=O)O)cc2C2C=CCC12 (configuration not stated)	20	67*	72*	27*	48*	11	45*	-162	60*
N=C1/C(=C\c2ccc(-c3cc(Cl)cc(Cl)c3)o2)C(=O)N=C2SC=C(c3ccccc3)N12	-5	3	2	1	nt	nt	nt	nt	nt
C=C(C)C(=O)Nc1cccc(C2=NOC3(C2)C[C@@H](C(N)=O)N(C(=O)/C(C)=C/C)C3)c1 (some centres not stated)	5	39*	89*	38*	91*	69*	57*	-285	52*
COC(=O)[C@]12C[C@H](CC(=O)NCCC(C)C)C(=O)N(CCC3=CCCCC3)C1=C[C@H](C(C)(C)C)O[C@@H]2C	-13	5	0	-1	nt	nt	nt	nt	nt
COc1ccc(-c2nc3c(C)cc(Br)cn3c2CC(C)(C)C)cc1OC	-1	6	21	8	nt	nt	nt	nt	nt
CCNc1nc(NC(C)C)nc(N(C#N)CC(=O)OC)n1	3	18*	63*	32*	7	4	-1	4	2
CC(C(=O)O)N1C(=O)/C(=C/C=C/c2ccco2)SC1=S (configuration not stated)	3	93*	101*	101*	103*	110*	48*	-169	88*
C[C@H](O)[C@@H]1C(=O)N2CCc3c([nH]c4c(-c5ccccc5)cccc34)[C@@H]2C[C@@H]1N(C)CC1CCCCC1	-4	-1	0	1	nt	nt	nt	nt	nt
SMILES	TDP2 inh	LEDGF integ inh	UHRF1 MBD2 ctr	MBD2 inh	UHRF1 DNA bind	MBD2 DBD conf	IN multimer act	TRFRET interf	LEDGF integ conf
Cc1ccc(-c2nc3c(Cl)cc(C(F)(F)F)cn3c2Cc2ccccc2C(F)(F)F)cc1	-4	4	5	3	nt	nt	nt	nt	nt
COC(=O)c1cc(O)cc(OC)c1Oc1cc(C)cc(O)c1C(=O)O	-15	19*	29*	14*	56*	30*	40*	-202	58*
O=C(OC12CCCN(C1)/C(=C/c1ccccc1)C2)C1CCCC1 (configuration not stated)	4	-1	1	5	nt	nt	nt	nt	nt
Cn1cccc1CC(=O)NN=C/C=C\c1ccco1	-8	81*	85*	66*	5	7	11*	-54	31*
COC(=O)c1sc2nc(-c3ccco3)ccc2c1N	3	52*	55*	16*	8	-1	5	-24	8
Cc1cc(NS(=O)(=O)c2ccc(NC(=S)NC(=O)c3cccnc3)cc2)no1	-6	26*	65*	27*	4	2	2	-8	-1
CCCCN1Cc2c(nc3cc(-c4ccco4)[nH]n3c2=O)C1=O	-16	32*	63*	25*	7	4	4	-14	8
CC(C)C1Nc2ccc(C(=O)O)cc2C2C=CCC21 (configuration not stated)	14	17*	30*	14*	14	1	5	-27	24*
CCOc1ccc(NC(=S)N2c3ccccc3CC2C)cc1 (configuration not stated)	-2	-3	5	-1	nt	nt	nt	nt	nt
Nc1cc(-c2cccc([N+](=O)[O-])c2)[nH]n1	3	3	-2	1	nt	nt	nt	nt	nt
Oc1c(CN2CCOCC2)cc(CN2CCOCC2)c(O)c1O	-8	84*	70*	35*	6	7	5	-16	26*

Bioassay records from PubChem BioAssay.
